Reference: PubChem BioAssay
The source made the active and inactive calls.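 The calls were made as follows, unless noted: active = viability at or under a set limit in both replicates, limit being median viability minus 3 SD (cut at about 48% in these data, passing the limit was not always enough); inconclusive = at or under the limit in just one replicate; inactive = at or above the limit in both replicates.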

How the values were obtained:
[1] = SK-BR-3 cell growth inhibitors, pilot screen, 24 h, human (AID 572;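 active = viability at or below 10% of carrier control in both of two separate runs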;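 also: compound exposure lasted between 18 and 24 h rather than exactly 24 h; 100% = carrier-treated control wells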); details: SK-BR-3 viability, CellTiter-Glo luminescence, at 10 µM, stronger effect = lower value
[2] = HUVEC growth inhibition – cell-based, human, primary screen (AID 575;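 active = viability at or below 30% in both replicate assays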;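 also: 100% = median of untreated cell wells with 0.1% DMSO on each plate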); details: HUVEC proliferation, CellTiter-Glo luminescence, 72 h; at 10 µM; stronger effect = lower value
In short: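 Assay system: Primary human umbilical vein endothelial cells | Quantity: 1250 cells per well | Medium: Supplemented EBM, 2% fetal bovine serum | Detection: CellTiter-Glo luminescence measuring cellular ATP | Read-out: % viability vs DMSO wells | Plate: Collagen-coated 384-well format | Times: 72 h exposure, 37 °C, 5% CO2, 30 min RT equilibration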

[3] = growth inhibitors of H69AR lung tumor, primary screen, human, duplicate replicates (AID 580); details: H69AR lung tumor cells viability, ATP luminescence, 72 h; at 10 µM; stronger effect = lower value;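 also: 100% = mean luminescence of untreated wells and 0% = no signal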
[4] = reversal of MRP1-mediated doxorubicin resistance, pilot screen, H69AR cells, doxorubicin co-treatment (AID 601;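 active = viability loss from added drug above about 55%, and viability with drug at most 40%, in both replicates, limit read from the data, passing the limit was not always enough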); details: CellTiter-Glo, 72 h, at 10 µM; for differential viability (reversal): stronger effect = higher value
[5] = 384-well plate pilot, post-Golgi transport modulator project, inhibition of yeast transport mutant growth (AID 636; in the data active = inhibition above about 31%); details: absorbance 615 nm, about 18 h, stronger effect = higher value
[6] = growth suppression of yeast trafficking mutant, preliminary HTS, modulators of trafficking downstream of Golgi apparatus project, 1536-format plate, OD 615 nm (AID 637; in the data active = inhibition above about 30%); details: yeast transport mutant growth, absorbance 615 nm, 18 h; stronger effect = higher value
[7] = H69AR cells + 2 uM doxorubicin, measured here: viability with 2 uM doxorubicin, stronger effect = lower value
[8] = H69AR cells, compound alone cytotoxicity

Row | SMILES | viability [1] | viability [2] | viability [3] | differential viability (reversal) ([4]; H69AR cells + 2 uM doxorubicin) | viability [4, 7] | viability [4, 8] | inhibition [5] | inhibition [6]
1 | Cc1oc(-c2ccc(Cl)cc2)cc1-c1nn2c(-c3ccoc3C)nnc2s1 | 86% (inactive) | 75.3% (inactive) | 83.7% (inactive) | -12% (inactive) | 95.7% | 83.7% | 18.9% (inactive) | 3.06% (inactive)
2 | CCC(C)(C)n1nnnc1C(c1cc2cc(C)ccc2[nH]c1=O)N1CCCC1 (configuration not stated) | 94% (inactive) | 98.7% (inactive) | 98.6% (inactive) | 9.6% (inactive) | 89% | 98.6% | -4.55% (inactive) | 4.26% (inactive)
3 | O=C(CSc1nnc(-c2ccc(Br)cc2)n1C1CCCCC1)N1CCCC1 | 64% (inactive) | 113% (inactive) | 80.2% (inactive) | -6.92% (inactive) | 87.1% | 80.2% | -6.58% (inactive) | -2% (inactive)
4 | Cc1nnc(SCC(=O)NCc2ccc3c(c2)OCO3)s1 | 87% (inactive) | 103% (inactive) | 101% (inactive) | -12.3% (inactive) | 113% | 101% | -2.33% (inactive) | 5.82% (inactive)
5 | Cc1cccc(CC2CC(=O)N(c3ccccc3)C2=O)c1 (configuration not stated) | 117% (inactive) | 101% (inactive) | 102% (inactive) | 10.5% (inactive) | 91.9% | 102% | -3.77% (inactive) | -5.9% (inactive)
6 | CC(=O)c1cccc(NC(=O)NCc2ccco2)c1 | 93% (inactive) | 93.9% (inactive) | 85.7% (inactive) | -0.48% (inactive) | 86.2% | 85.7% | -4.79% (inactive) | 2.36% (inactive)
7 | COC(=O)CNC(=O)COC(=O)c1cc(Cl)cc(Cl)c1N | 104% (inactive) | 96.6% (inactive) | 92.6% (inactive) | -2.94% (inactive) | 95.5% | 92.6% | 0.82% (inactive) | 45.3% (active)
8 | CCn1c(Cc2ccccc2)nnc1SCC(=O)Nc1cc(C)on1 | 109% (inactive) | 114% (inactive) | 98.7% (inactive) | 7.78% (inactive) | 91% | 98.7% | -5.06% (inactive) | -2.95% (inactive)
9 | COc1ccccc1C(=O)N1CCN(C(=O)COc2cccc(C)c2)CC1 | 101% (inactive) | 113% (inactive) | 88.6% (inactive) | 2.75% (inactive) | 85.9% | 88.6% | -7.84% (inactive) | -0.73% (inactive)
